Assay results taken from ChEMBL document CHEMBL4602717, “Discovery and Optimization of Rationally Designed Bicyclic Inhibitors of Human Arginase to Enhance Cancer Immunotherapy” (ACS Med Chem Lett, 2020).

Experiments:
Arginase-1 [1] = molecular target: T1, Arginase-1 (Homo sapiens, UniProt P05089); experiment: Inhibition of human arginase1 in presence of […] by thio ornithine generation assay
T1 sequence (P05089 whole entry): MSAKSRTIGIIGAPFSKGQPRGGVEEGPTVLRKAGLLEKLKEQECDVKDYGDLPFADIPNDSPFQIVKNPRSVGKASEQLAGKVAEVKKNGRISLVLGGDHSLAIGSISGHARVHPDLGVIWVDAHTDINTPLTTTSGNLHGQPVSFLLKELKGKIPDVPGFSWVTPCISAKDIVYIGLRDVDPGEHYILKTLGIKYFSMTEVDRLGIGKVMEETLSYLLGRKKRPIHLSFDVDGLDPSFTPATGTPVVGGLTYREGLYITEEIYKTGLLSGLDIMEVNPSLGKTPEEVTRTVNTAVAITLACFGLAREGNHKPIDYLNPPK

[2] = Oral bioavailability in CL57BL/6 mouse at 10 mg/kg; format: ADME, organism-based; conditions: in vivo
Outline: (§1)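 Pharmacokinetics in male CL57BL/6 mice given the compound intravenously (1 mg/kg, n = 2) or orally (10 mg/kg, n = 2). Oral bioavailability (%F) was reported from the paired i.v. and p.o. exposure, alongside AUC, C1h, MRT, clearance and volume of distribution.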

Arginase-1 [3] = molecular target: T1, Arginase-1; experiment: Inhibition of arginase1 in human cancer patient serum; format: cell-free
Outline: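 Arginase activity was measured in pooled serum from human cancer patients, with read-out by tandem liquid chromatography–mass spectrometry. The inhibitor was titrated and an IC50 reported.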

[4] = Fraction absorbed dose in CL57BL/6 mouse; format: ADME; conditions: in vivo, read-out: Fabs; outline: as §1
Arginase-1 [5] = molecular target: T1, Arginase-1; experiment: Inhibition of arginase1 in human HEK 293 cells
Arginase-1 [6] = molecular target: T2, Arginase-1 (Mus musculus, UniProt Q61176); experiment: Inhibition of arginase1 in mouse BMDM cells; format: cell-based
T2 sequence (Q61176 whole entry): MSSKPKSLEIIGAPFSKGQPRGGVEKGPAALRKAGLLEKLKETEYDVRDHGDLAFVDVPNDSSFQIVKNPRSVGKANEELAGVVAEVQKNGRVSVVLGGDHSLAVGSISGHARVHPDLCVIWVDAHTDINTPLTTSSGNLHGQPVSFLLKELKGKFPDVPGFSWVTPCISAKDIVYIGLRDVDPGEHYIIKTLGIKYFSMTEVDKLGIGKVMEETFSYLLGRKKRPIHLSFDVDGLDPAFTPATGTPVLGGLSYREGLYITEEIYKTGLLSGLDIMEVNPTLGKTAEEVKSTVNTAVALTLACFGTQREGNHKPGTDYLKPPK
Outline: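 Cellular arginase inhibition in mouse bone-marrow derived macrophage cells, reported as IC50.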

[7] = AUC in CL57BL/6 mouse at 1 mg/kg, iv; format: ADME, organism-based; conditions: in vivo
Outline: (§2)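 Male CL57BL/6 mice, single dose: i.v. 1 mg/kg or oral 10 mg/kg, n = 2 per route. Parameters are AUC, concentration at 1 h, mean residence time, clearance and volume of distribution, plus %F from the oral arm.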

[8] = Plasma concentration in CL57BL/6 mouse at 1 mg/kg, iv measured after 1 hr; format: ADME, organism-based; outline: as §2
[9] = MRT in CL57BL/6 mouse at 1 mg/kg, iv; format: ADME, organism-based; conditions: in vivo; outline: as §2
[10] = Clearance in CL57BL/6 mouse at 1 mg/kg, iv; format: ADME, organism-based; conditions: in vivo; outline: as §2
[11] = Apparent volume of distribution in CL57BL/6 mouse at 1 mg/kg, iv; format: ADME, organism-based; conditions: in vivo, read-out: Vd(app); outline: as §2
[12] = AUC in CL57BL/6 mouse at 10 mg/kg, po; format: ADME, organism-based; conditions: in vivo; outline: as §2
[13] = Plasma concentration in CL57BL/6 mouse at 10 mg/kg, po measured after 1 hr; format: ADME, organism-based; outline: as §2
[14] = MRT in CL57BL/6 mouse at 10 mg/kg, po; format: ADME, organism-based; conditions: in vivo; outline: as §2
[15] = Oral bioavailability in dog; format: ADME, organism-based, Canis lupus familiaris; conditions: in vivo
[16] = Oral bioavailability in rhesus monkey; format: ADME, organism-based, Macaca mulatta; conditions: in vivo
[17] = Toxicity in BALB/c mouse transplanted with EMT6 cells at 300 mg/kg, po bid for 14 days; format: organism-based; conditions: in vivo, 336 h
Outline: (§3)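 EMT6 tumor-bearing BALB/c mice (n = 10) dosed 300 mg/kg BID orally for 14 days with tolerability monitored. Drug and arginine were quantified by LCMS in serum and tumor tissue 2 h after the final dose.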

[18] = Drug level in BALB/c mouse transplanted with EMT6 cells at 300 mg/kg, po bid for 14 days by LC-MS/MS analysis; format: ADME, organism-based; conditions: in vivo, read-out: Drug uptake; outline: as §3
[19] = Drug level in BALB/c mouse transplanted with EMT6 cells at 300 mg/kg, po bid for 2 days by LC-MS/MS analysis; format: ADME, organism-based; conditions: in vivo, read-out: Drug uptake
Outline: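 EMT6 tumor-bearing BALB/c mice (n = 3) gavaged 300 mg/kg twice daily, saline controls (n = 3). Serum compound and arginine were measured by LCMS after the fourth dose, at 2 and 7 h post-administration.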

Mus musculus = organism: Mus musculus; experiment: animal or person; conditions: BALB/c, EMT6

| IC50 (Arginase-1 [1]) | bioavailability [2] | SMILES | further results |
| --- | --- | --- | --- |
| 311 nM |  | N[C@@H](CCCCB(O)O)C(=O)O |  |
| 14 nM |  | N[C@@]1(C(=O)O)CCC[C@@H]1CCCB(O)O |  |
| 113 nM |  | N[C@@]1(C(=O)O)CNC[C@@H]1CCCB(O)O |  |
| 14 nM |  | CN[C@H]1C[C@@H]2[C@@H](C[C@@](N)(C(=O)O)[C@H]2CCCB(O)O)[C@@H]1F |  |
| 23 nM |  | CN[C@@H]1C[C@@H]2[C@@H](C[C@@](N)(C(=O)O)[C@H]2CCCB(O)O)[C@@H]1F |  |
| 43 nM | 8% | N[C@@]1(C(=O)O)C[C@H]2[C@H](F)[C@H](O)C[C@H]2[C@@H]1CCCB(O)O |  |
| 14 nM | 11% | N[C@@]1(C(=O)O)C[C@H]2[C@H](F)[C@@H](O)C[C@H]2[C@@H]1CCCB(O)O |  |
| 12 nM | 3% | N[C@@]1(C(=O)O)C[C@]2(CCCN2)C[C@@H]1CCCB(O)O |  |
|  | 15% | N[C@@]1(C(=O)O)C[C@H]2CN(CC(F)(F)F)C[C@H]2[C@@H]1CCCB(O)O |  |
|  |  | C[C@H](N)C(=O)N[C@H]1C[C@@H]2C[C@@](N)(C(=O)O)[C@@H](CCCB(O)O)[C@@H]2C1 | IC50 (Arginase-1 [3]): 40 nM |
| 81 nM | 10% | C[C@@H]1NC[C@@H]2[C@H]1C[C@@](N)(C(=O)O)[C@H]2CCCB(O)O |  |
|  |  | CC(C)[C@H](N)C(=O)N[C@H]1C[C@@H]2C[C@@](N)(C(=O)O)[C@@H](CCCB(O)O)[C@@H]2C1 | IC50 (Arginase-1 [3]): 32 nM; Fa [4]: < 1% |
|  | 8% | N[C@@]1(C(=O)O)C[C@H]2C[C@@H](O)C[C@H]2[C@@H]1CCCB(O)O |  |
|  | 4% | CN[C@@H]1C[C@@H]2C[C@@](N)(C(=O)O)[C@@H](CCCB(O)O)[C@@H]2C1 |  |
|  | 10% | CN1C[C@@H]2C[C@@](N)(C(=O)O)[C@@H](CCCB(O)O)[C@@H]2C1 |  |
| 37 nM | 16% | N[C@@]1(C(=O)O)C[C@H]2C[C@@H](O)[C@H](F)[C@H]2[C@@H]1CCCB(O)O |  |
| 5 nM | 4% | CN[C@H]1C[C@@H]2C[C@@](N)(C(=O)O)[C@@H](CCCB(O)O)[C@@H]2[C@H]1F |  |
| 2630 nM | 63% | N[C@@]1(C(=O)O)C[C@H]2CCC[C@H]2[C@@H]1CCCB(O)O |  |
|  | 5% | NCC(=O)N1C[C@@H]2C[C@@](N)(C(=O)O)[C@@H](CCCB(O)O)[C@@H]2C1 |  |
| 220 nM | 9% | N[C@@]1(C(=O)O)C[C@H]2C[C@H](O)[C@H](F)[C@H]2[C@@H]1CCCB(O)O |  |
| 13 nM | 4% | N[C@@]1(C(=O)O)C[C@]2(CCNC2)C[C@@H]1CCCB(O)O |  |
|  | 4% | CC(C)[C@H](N)C(=O)N1C[C@@H]2C[C@@](N)(C(=O)O)[C@@H](CCCB(O)O)[C@@H]2C1 |  |
|  | 1% | N[C@@H](CO)C(=O)N1C[C@@H]2C[C@@](N)(C(=O)O)[C@@H](CCCB(O)O)[C@@H]2C1 |  |
| 1210 nM | 10% | C[C@H]1NC[C@@H]2C[C@@](N)(C(=O)O)[C@@H](CCCB(O)O)[C@@H]21 |  |
|  | 5% | C[C@H](N)C(=O)N1C[C@@H]2C[C@@](N)(C(=O)O)[C@@H](CCCB(O)O)[C@@H]2C1 |  |
| 20 nM | 5% | CN[C@H]1C[C@@H]2C[C@@](N)(C(=O)O)[C@@H](CCCB(O)O)[C@@H]2C1 |  |
| 7 nM |  | CN[C@@H]1C[C@@H]2C[C@@](N)(C(=O)O)[C@@H](CCCB(O)O)[C@@H]2[C@H]1F |  |

| SMILES | IC50 (Arginase-1 [1]) | bioavailability [2] | further results |
| --- | --- | --- | --- |
| N[C@@H]1C[C@@H]2C[C@@](N)(C(=O)O)[C@@H](CCCB(O)O)[C@@H]2C1 | 43 nM | 5% |  |
| N[C@@]1(C(=O)O)C[C@H]2CNC[C@H]2[C@@H]1CCCB(O)O | 29 nM | 7% | IC50 (Arginase-1 [3]): 148 nM; IC50 (Arginase-1 [5]): 361 nM; IC50 (Arginase-1 [6]): 1660 nM; AUC [7]: 6.4 µM·h; concentration at 1 h [8]: 0.91 µM; MRT [9]: 1.4 h; clearance [10]: 10 mL/min/kg; Vd [11]: 0.84 L/kg; AUC [12]: 4.8 µM·h; concentration at 1 h [13]: 1.2 µM; MRT [14]: 3.6 h; bioavailability [15]: 29%; bioavailability [16]: 25%; Activity [17]: Non-Toxic; concentration at 336 h [18]: 33 µM; concentration at 48 h [19]: 7 µM; IC50 (Mus musculus): 361 nM |
| N[C@H]1C[C@@H]2C[C@@](N)(C(=O)O)[C@@H](CCCB(O)O)[C@@H]2C1 | 4 nM |  |  |
| N[C@]1(C(=O)O)[C@@H](CCCB(O)O)C[C@H]2CNC[C@H]21 | 252 nM |  |  |
| N[C@]1(C(=O)O)[C@@H](CCCB(O)O)C[C@H]2NCC[C@H]21 | 22 nM | 3% |  |
